16 compounds from ChEMBL document CHEMBL1124136, “The acylating potential of gamma-lactam antibacterials: base hydrolysis of bicyclic pyrazolidinones” (J Med Chem, 1988) can be followed below.

≈ marks a conversion by molar mass, not a printed value.

The test system of data set [1] is Klebsiella pneumoniae. The data set is described as follows: Minimum inhibitory concentration (MIC), tested against Klebsiella pneumoniae X68. It counts as functional.
Data set [2] is described as follows: Rate constant for hydrolysis at pH 9. It counts as ADME. As to conditions: buffer. In a few lines: (§1)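 Constant-pH hydrolysis (pH 9 or 11) was run on a pH-stat with NaOH addition, and loss of lactam (3.6×10^-4 to 1×10^-3 M) was followed by HPLC. Ionic strength was 0.5 with KCl. A pseudo-first-order rate constant was obtained from the disappearance time course.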

In data set [3] the test system is Providencia rettgeri. The data set is described as follows: Minimum inhibitory concentration (MIC), tested against Providencia rettgeri C24. The data set is classed as functional.
The subject of data set [4] is Streptococcus pyogenes. The experiment in a line: Minimum inhibitory concentration (MIC), tested against Streptococcus pyogenes C203. The data set is classed as functional.
A short description of data set [5]: Rate constant for hydrolysis at pH 10. It counts as ADME. The conditions noted are these: buffer. In outline:
(§2)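 Pseudo-first-order loss of parent lactam followed by HPLC at 35 °C. Lactam was 3.6×10^-4 to 1×10^-3 M in aqueous KCl at ionic strength 0.5, with pH held by NaOH on a pH-stat. Values were measured at pH 10 directly, or at pH 9 (×10) or pH 11 (÷10), taking k_obsd as proportional to [OH−].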

Data set [6] in a line: Rate constant for hydrolysis at pH 11. The data set is classed as ADME. The conditions noted are these: buffer. In a few lines: as §1
Data set [7] can be described thus: Pseudo-first-order Rate constant for hydrolysis at pH 10. As to conditions: buffer. It counts as ADME. In a few lines: as §2

Regarding `CO/N=C(\C(=O)NC1CN2CC(S(C)(=O)=O)=C(C(=O)O)N2C1=O)c1csc(N)n1` (stereo unspecified), the figures for the MIC in data set [1], in data set [3] and in data set [4] were 0.25 µg/mL (≈ 0.562 µM), 0.06 µg/mL (≈ 0.135 µM) and 0.25 µg/mL (≈ 0.562 µM), respectively. In data set [2], the k was 14.8 h⁻¹.

With `CO/N=C(\C(=O)NC1CN2CC(C(=O)OC)=C(C(=O)O)N2C1=O)c1csc(N)n1` (stereo unspecified), the MIC was 8 µg/mL (≈ 18.9 µM) in data set [1], 1 µg/mL (≈ 2.36 µM) in data set [3] and 4 µg/mL (≈ 9.43 µM) in data set [4]. Also, in data set [2], the k stood at 4.74 h⁻¹.

Regarding `CO/N=C(\C(=O)NC1CN2N(C1=O)C(C(=O)O)=C(C(=O)OC)C2(C)C)c1csc(N)n1` (stereo unspecified), the MIC in data set [1] is over 128 µg/mL; in data set [3] it was over 128 µg/mL; in data set [4], 64 µg/mL (≈ 141 µM). This compound showed a k in data set [5] of 0.769 h⁻¹.

For `CO/N=C(\C(=O)NC1CN2CC(C(=O)O)=C(C(=O)O)N2C1=O)c1csc(N)n1` (stereo unspecified), the MIC in data set [1] stood at 64 µg/mL (≈ 156 µM); in data set [3] it was 8 µg/mL (≈ 19.5 µM); in data set [4], 8 µg/mL (≈ 19.5 µM). Further, the k in data set [5] is 0.324 h⁻¹.

`CO/N=C(\C(=O)NC1CN2CC(c3ccccc3)=C(C(=O)O)N2C1=O)c1csc(N)n1` (stereo unspecified): the MIC in data set [1], in data set [3] and in data set [4] was over 128 µg/mL in each case. This compound yielded a k in data set [5] of 0.146 h⁻¹.

`CO/N=C(\C(=O)NC1CN2N(C1=O)C(C(=O)O)=C(C(=O)O)C2(C)C)c1csc(N)n1` (stereo unspecified): the minimum inhibitory concentration (MIC) in data set [1], in data set [3] and in data set [4] was over 128 µg/mL each time. This compound came in with a k in data set [6] of 0.0111 h⁻¹.

Turning to `CO/N=C(\C(=O)NC1CN2CC(C(=O)Nc3ccccc3)=C(C(=O)O)N2C1=O)c1csc(N)n1` (stereo unspecified), the values for the MIC in data set [1], in data set [3] and in data set [4] were 32 µg/mL (≈ 65.9 µM), 8 µg/mL (≈ 16.5 µM) and 1 µg/mL (≈ 2.06 µM), respectively. Also, the k in data set [2] stood at 2.33 h⁻¹.

Consider `CO/N=C(\C(=O)NC1CN2CC(c3cccs3)=C(C(=O)O)N2C1=O)c1csc(N)n1` (stereo unspecified), for which the MIC in data set [1], in data set [3] and in data set [4] was over 128 µg/mL each time. In data set [5], this compound registered a k of 0.19 h⁻¹.

As to `CO/N=C(\C(=O)NC1CN2CC(C#N)=C(C(=O)O)N2C1=O)c1csc(N)n1` (stereo unspecified), the MIC was 0.5 µg/mL (≈ 1.28 µM) in data set [1], 0.25 µg/mL (≈ 0.639 µM) in data set [3] and 0.5 µg/mL (≈ 1.28 µM) in data set [4]. The compound further came in with a k in data set [2] of 17.3 h⁻¹.

For `CO/N=C(\C(=O)NC1CN2CC(C(C)=O)=C(C(=O)O)N2C1=O)c1csc(N)n1` (stereo unspecified), the MIC came out at 2 µg/mL (≈ 4.9 µM) in data set [1], 0.25 µg/mL (≈ 0.612 µM) in data set [3] and 0.5 µg/mL (≈ 1.22 µM) in data set [4]. The compound further came in with a k in data set [2] of 7.24 h⁻¹.

As for `C[C@H]1[C@H](NC(=O)/C(=N\OC(C)(C)C(=O)O)c2csc(N)n2)C(=O)N1S(=O)(=O)O` [AZTREONAM], the k in data set [7] came out at 0.4 h⁻¹.

As for `N[C@@H](C(=O)N[C@@H]1C(=O)N2C(C(=O)O)=C(Cl)CS[C@H]12)c1ccccc1.O` [CEFACLOR], the k in data set [7] was 0.944 h⁻¹.

`CC(C)(O/N=C(\C(=O)N[C@@H]1C(=O)N2C(C(=O)[O-])=C(C[n+]3ccccc3)CS[C@H]12)c1csc(N)n1)C(=O)O` [CEFTAZIDIME] showed a k in data set [7] of 1.3 h⁻¹.

`CC1=C(C(=O)O)N2C(=O)[C@@H](NC(=O)[C@H](N)c3ccccc3)[C@H]2SC1` [CEPHALEXIN ANHYDROUS] came in with a k in data set [7] of 0.0685 h⁻¹.

On to `CC(=O)OCC1=C(C(=O)O)N2C(=O)[C@@H](NC(=O)Cc3cccs3)[C@H]2SC1` [CEPHALOTHIN], for which the k in data set [7] amounted to 0.317 h⁻¹.

In data set [7], `CC1(C)S[C@@H]2[C@H](NC(=O)COc3ccccc3)C(=O)N2[C@H]1C(=O)O` [PENICILLIN V] displayed a k of 0.248 h⁻¹.
